Screens deposited in PubChem by several laboratories.
SMARCA2 activ: increases SMARCA2 function in MMTV reporter cells. hit rate 1% among 370,000. MG213 cells, MMTV-luciferase reporter, dexamethasone, overnight. activation, % at 9.1 µM. AID 652017; in the data active = activation above about 7.8%;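 note: 0% = vehicle wells and 100% = reference activator wells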
esBAF inh: SWI/SNF esBAF complex inhibition. mouse ES cells, Bmi1-luciferase knock-in reporter, 24 h; 100% = twice the neutral-well signal. hit rate 2% among 350,000. reporter increase, % at 12.5 µM; in the data active = activation above about 40%; inconclusive = no clear call, values can overlap the other calls;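 note: 0% = median of the plate's neutral control wells and 100% = double that signal; a rise in the Bmi1 reporter signal indicates esBAF inhibition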
ARFGAP1 inhibitor: inhibitors of rat ARFGAP1; Q62848; Arfgap1-stimulated ARF1 GTP hydrolysis, GDP FP detection; inhibition, % at 16.5 µM; hit rate 0.26% among 360,000;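 active = inhibition above a per-plate limit, mean inhibition of low control wells plus 3 SD, cut at about 25% in these data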;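 note: 0% = DMSO wells with enzyme and 100% = wells lacking Arfgap1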
Target sequence (Q62848 1-136 limits assumed): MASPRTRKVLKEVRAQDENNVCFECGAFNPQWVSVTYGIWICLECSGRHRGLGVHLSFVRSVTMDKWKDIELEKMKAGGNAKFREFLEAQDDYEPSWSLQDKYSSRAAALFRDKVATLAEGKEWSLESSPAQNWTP
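Repeats: one replicate per compound; assay system: rat Arfgap1 catalytic domain, aa 1-136; times: enzyme reaction 120 min at 25 °C after 20 min preincubation; detection: FP of antibody-bound GDP Alexa 633 tracer, ex 620/em 688 nm; benchmarks: high control wells lacking Arfgap1, low control full reaction with DMSO; reagent: human ARF1(Δ1-17)-GTP substrate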
ASAP1 GAP inh: inhibitors of human ASAP1 ArfGAP activity | Q9ULH1 | ASAP1-stimulated ARF1 GTP hydrolysis, GDP FP detection | inhibition, % at 16.5 µM | hit rate 0.19% among 360,000 | AID 624377; in the data active = inhibition above about 25%;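 note: 0% = vehicle with enzyme and substrate and 100% = no enzyme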
Target sequence (Q9ULH1 325-724 limits assumed): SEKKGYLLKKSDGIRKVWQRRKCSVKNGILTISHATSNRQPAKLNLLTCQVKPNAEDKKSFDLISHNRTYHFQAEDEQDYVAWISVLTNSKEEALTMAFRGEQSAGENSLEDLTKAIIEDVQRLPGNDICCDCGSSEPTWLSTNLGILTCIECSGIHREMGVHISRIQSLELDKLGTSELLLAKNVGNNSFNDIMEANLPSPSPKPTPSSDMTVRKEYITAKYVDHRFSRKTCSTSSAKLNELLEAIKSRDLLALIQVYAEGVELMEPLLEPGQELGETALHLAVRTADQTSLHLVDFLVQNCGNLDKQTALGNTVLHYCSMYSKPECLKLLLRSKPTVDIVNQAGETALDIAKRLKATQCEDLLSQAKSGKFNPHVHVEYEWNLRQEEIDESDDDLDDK
An asterisk follows results filed as active; ? = inconclusive; . = no result given. Hits are enriched below; roughly 2.6% of the tested compounds scored in any of these assays.

SMILES	SMARCA2 activ	esBAF inh	ARFGAP1 inhibitor	ASAP1 GAP inh
COc1cccc(C(=O)Nc2ccc3c(c2)OC[C@H](C)NC[C@@H](C)[C@H](OC)CN(C)C3=O)c1	.	5	.	.
C[C@@H]1CN([C@@H](C)CO)C(=O)c2cc(NC(=O)CCC(F)(F)F)ccc2O[C@H]1CN(C)C(=O)Nc1ccccc1	.	-5	.	.
CC1=C(C(=O)N(C)C)CC(CC(=O)NC2CCCCC2)C(=O)N1CCC1=CCCCC1 (configuration not stated)	2	70*	1	2
O=C(NCCc1ccc(Cl)cc1)c1cnc2n(c1=O)CCS2	1	21	1	4
CSc1ccccc1COC(=O)Nc1ccccc1C	3	6	-11	-3
Cc1ccc(-c2cc(C(=O)NC3CCCCC3)no2)cc1	1	37	2	3
OC(Cc1nc2ccccc2[nH]1)c1ccccc1Cl (configuration not stated)	4	55*	-1	3
CC1OC(CC(=O)O)CC2=C1C(=O)c1c(O)cccc1C2=O (configuration not stated)	-13	.	-18	47*
O=C(NC(=S)Nc1ccccc1)C1CCCCC1	3	41*	0	7
COc1nc(-c2ccccc2)ccc1-c1noc(COc2ccccc2)n1	-1	.	7	1
O=C(Nc1ccc(Cl)c(Cl)c1)N1CC=CCC1	4	100*	1	1
O=C(Nc1ccc(NC(=O)C2CCCCC2)nc1)c1ccccn1	3	47*	3	4
CCC(C)/C(C)=N/NC(=O)c1ccc(CSc2nc3ccccc3s2)cc1 (configuration not stated)	0	.	-11	-5
Cc1ccc(Nc2c(-c3ccc(N4CCOCC4)cc3)nc3cnccn23)cc1	-1	.	4	1
CCOc1ccc(Nc2cc(C)c3ccccc3n2)cc1	0	46*	4	-2
Cc1ccc(-c2cc(-c3cccc(F)c3)n[nH]2)c(O)c1	-1	56*	16	12
c1ccc(OCc2nc(-c3ccccc3)no2)cc1	-4	68*	-1	0
CCOC(=O)C1=C(COC(=O)c2cccc(N(C)C)c2)NC(=O)NC1C (configuration not stated)	5	60*	4	-4
COC(=O)c1ccc(/C=C/c2nc3ccccc3c(=O)[nH]2)cc1	2	20	-8	-7
COc1ccc(/C(C)=N/NC(=O)c2ccccc2N)cc1	7.9*	24	9	1
CCC(=O)N1[C@H](CN(C)C(C)=O)[C@@H](c2ccc(C3=CCCC3)cc2)[C@@H]1CO	.	-4	.	.
C[C@@H]1CN([C@@H](C)CO)C(=O)c2cccc(NS(=O)(=O)c3ccccc3)c2O[C@@H]1CN(C)CC1CCCCC1	.	-6	.	.
CO[C@@H]1CN(C)C(=O)c2cc(NC(=O)c3nc4ccccc4s3)ccc2OC[C@H](C)N(Cc2cncnc2)C[C@H]1C	.	25	.	.
COc1ccc2c(c1)CCc1c(C(=O)N3CCCCCC3)noc1-2	3	44*	2	-3
Fc1cccc(NCc2cn3ccccc3n2)c1	4	60*	-9	-10
SMILES	SMARCA2 activ	esBAF inh	ARFGAP1 inhibitor	ASAP1 GAP inh
COc1cc(/C=C2\SC(N)=NC2=O)cc(Cl)c1O	-3	-3	1	3
O=C(NC(=S)Nc1ccccc1Br)c1cccnc1	-2	8	11	2
O=C1CC(c2ccccc2)Oc2cc(O)cc(O)c21 (configuration not stated)	0	60*	-4	2
N#C/C(=C(/O)c1ccco1)c1nc2ccccc2s1	0	58*	11	3
O=C(Nc1ccc(Cl)cc1)c1ccc2c(=O)n3c(nc2c1)CCCCC3	-1	50*	7	0
O=C(O)c1cccc(Nc2nc(-c3cc4ccccc4oc3=O)cs2)c1	4	51*	2	8
CCOc1ccc(-c2noc(-c3csc([C@@H]4C[C@H](O)[C@@H](CO)O4)n3)n2)cc1	0	81*	0	-17
O=C(Nc1ccc2ccccc2c1)c1ccccc1[N+](=O)[O-]	7	51*	8	-15
O=C(Nc1ccccc1)c1c(F)c(F)c(F)c(F)c1F	1	-3	-6	11
Nn1c(SCc2ccccc2)nnc1-c1ccccn1	1	43*	6	-8
Cc1ccc(S(=O)(=O)N(C)C[C@H]2OCCCC[C@H](C)Oc3ccc(NC(=O)c4ccccc4)cc3C(=O)N([C@H](C)CO)C[C@H]2C)cc1	.	-6	.	.
CC(=O)Nc1nc2c(C)cc(NC(=O)C3CCCCC3)cc2s1	1	60*	-13	2
CC(C)NC(=O)N(C)C[C@@H]1OCCCC[C@@H](C)Oc2ccc(NS(=O)(=O)c3cn(C)cn3)cc2C(=O)N([C@H](C)CO)C[C@@H]1C	.	-5	.	.
CC(=O)N[C@@H]1CC[C@H](CCNC(=O)C2CCC2)O[C@H]1CO	.	3	.	.
O=C(N/N=C/c1cc(Br)ccc1O)c1ccncc1	-4	-59	9	1
Cc1ccccc1-c1nc2ccccc2[nH]1	6	58*	-9	6
O=C(Nc1ccccn1)c1ccc(Br)s1	3	48*	11	-4
O=c1[nH]c(Cc2ccc(F)cc2)nc2scc(-c3ccc(F)cc3)c12	-4	47*	-6	-11
COc1ccc(S(=O)(=O)N(C)C[C@@H]2Oc3ccc(NC(=O)CCN4CCOCC4)cc3C(=O)N([C@H](C)CO)C[C@@H]2C)cc1	.	0	.	.
CCNC(=O)C[C@@H]1CC[C@@H]2[C@@H](COc3ccc(NC(=O)Nc4cccc(C)c4)cc3C(=O)N2C)O1	.	-3	.	.
CCO[C@@H]1OC(C(=O)O)=C[C@H](c2csc3ccccc23)[C@H]1CCCO	0	-4	1	5
Cc1ccccc1C(=O)c1cccn1CC(=O)NCc1ccccc1Cl	3	57*	-4	-9
COc1ccccc1CNC(=O)Cn1cccc1C(=O)c1ccccc1	3	31	-3	-1
Cc1cc(C)c2oc(-c3cccc(N)c3)nc2c1	3	55*	-6	0
CC(=O)Nc1cccc(Oc2ccc(-c3noc(C)n3)cc2)c1	3	72*	-5	19
SMILES	SMARCA2 activ	esBAF inh	ARFGAP1 inhibitor	ASAP1 GAP inh
CCc1ccc(-c2c(C)sc(NC(C)=O)c2C(N)=O)cc1	-3	0	14	-4
COc1nc(C)ccc1-c1noc(-c2cccs2)n1	7	.	4	15
O=C(Nc1ccc(C(=O)N2CCCCC2)cc1)Nc1cccc(Cl)c1	3	86*	16	8
C[C@H](CO)N1C[C@H](C)[C@H](CN(C)C(=O)Nc2ccccc2)Oc2c(NS(=O)(=O)c3ccccc3)cccc2C1=O	.	2	.	.
CSc1nc2ccc(NC(=O)NC(=O)c3c(F)cccc3F)cc2s1	3	.	12	-3
O=S(=O)(c1ccc(OCC(O)CNC23CC4CC(CC(C4)C2)C3)c(Cl)c1)N1CCOCC1 (configuration not stated)	7.8*	-6	-1	5
CCCN(C)C[C@H]1OCCCC[C@@H](C)Oc2ccc(NC(=O)c3ccccc3)cc2C(=O)N([C@@H](C)CO)C[C@H]1C	.	-2	.	.
CN(C(=O)c1cc2c(s1)-c1ccccc1S(=O)(=O)C2)c1ccccc1F	1	6	-1	-5
Clc1cccc(Nc2ncnc3c2cnn3-c2ccccc2)c1	-1	65*	15	-12
